Columns and labels:
Rattus norvegicus [1] = assay: Plasma concentration of 3 mg/kg iv after 0.083 hr in rats; settings: in vivo
Rhesus monkey [2] = assay: Plasma concentration after 3 mg/kg intravenous dosing in Rhesus monkey at 2.0 hr; format: ADME, organism-based, Macaca mulatta; parameters: dose 3 mg/kg, route intravenous; settings: in vivo
In short: (§1)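 Rhesus monkeys dosed at 3 mg/kg in propylene glycol, intravenously and orally, n = 2 per data point. Plasma concentrations given as mean ± SEM, and pharmacokinetic parameters calculated with standard equations.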

Rhesus monkey [3] = assay: Plasma concentration after 3 mg/kg intravenous dosing in Rhesus monkey at 0.5 hr; format: ADME, organism-based, Macaca mulatta; parameters: dose 3 mg/kg, route intravenous; settings: in vivo
In short: as §1

[4] = Plasma clearance after intravenous administration dosing (3 mg/kg) in Rhesus monkey
Mustela putorius furo = assay: Effects on […] and vomiting response in ferrets induced by 10 mg/kg iv dose of cisplatin; format: functional
In short: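 Ferrets given cisplatin 10 mg/kg iv to induce retching and vomiting. Test compound given iv; response observed over a 4 h period, n = 6-8 per group.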

Rattus norvegicus [5] = assay: Plasma concentration of 3 mg/kg iv after 5 hr in rats; format: ADME, organism-based; parameters: dose 3 mg/kg, route intravenous; settings: in vivo
In short: (§2)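 Rats given compound intravenously and orally in solution. Three rats per time point sampled for plasma drug levels. Pharmacokinetic parameters calculated from the plasma concentration–time data using standard equations. Data reported as mean ± SEM.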

Rattus norvegicus [6] = assay: Inhibition of […] of the rat after intravenous administration; format: functional; settings: read-out: ID50 (the source's name)
In short: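 Rats given test compound intravenously. Plasma extravasation in the dura mater measured, n = 8-10. ID50 reported in mg/kg iv.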

Rhesus monkey [7] = assay: Plasma concentration after 3 mg/kg intravenous dosing in Rhesus monkey at 1.0 hr; format: ADME, organism-based, Macaca mulatta; parameters: dose 3 mg/kg, route intravenous; settings: in vivo
In short: as §1

Rhesus monkey [8] = assay: Plasma concentration after 3 mg/kg peroral dosing in Rhesus monkey at 8.0 hr; format: ADME, organism-based, Macaca mulatta; parameters: dose 3 mg/kg, route oral; settings: in vivo, po
In short: as §1

Rhesus monkey [9] = assay: Plasma concentration after 3 mg/kg peroral dosing in Rhesus monkey at 4.0h; format: ADME, organism-based, Macaca mulatta; parameters: dose 3 mg/kg, route oral; settings: in vivo, po, 4 h
In short: as §1

Rattus norvegicus [10] = assay: Plasma concentration of 3 mg/kg iv after 4 hr in rats; format: ADME, organism-based; parameters: dose 3 mg/kg, route intravenous; settings: in vivo
In short: as §2

Rattus norvegicus [11] = assay: Plasma concentration after 3 mg/kg peroral dosing in rat at 8.0 hr in rats; format: ADME, organism-based; parameters: dose 3 mg/kg, route oral; settings: in vivo, po
Rhesus monkey [12] = assay: Plasma concentration after 3 mg/kg peroral dosing in Rhesus monkey at 0.167 hr; format: ADME, organism-based, Macaca mulatta; parameters: dose 3 mg/kg, route oral; settings: in vivo, po
In short: as §1

Rattus norvegicus [13] = assay: Plasma concentration of 3 mg/kg iv after 0.5 hr in rats; format: ADME, organism-based; parameters: dose 3 mg/kg, route intravenous; settings: in vivo
In short: as §2

[14] = VD values expressed in (L/Kg) in Rhesus monkey; format: ADME, organism-based, Macaca mulatta; settings: in vivo
In short: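 Rhesus monkeys dosed at 3 mg/kg in propylene glycol, intravenously and orally, with n = 2 per data point. Pharmacokinetic parameters calculated from the plasma concentration data using standard equations. Values given as mean ± SEM.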

Rhesus monkey [15] = assay: Plasma concentration after 3 mg/kg intravenous dosing in Rhesus monkey at 0.167 hr; format: ADME, organism-based, Macaca mulatta; parameters: dose 3 mg/kg, route intravenous; settings: in vivo
In short: as §1

Rattus norvegicus [16] = assay: Plasma concentration after 3 mg/kg peroral dosing in rat at 6.0 hr in rats; format: ADME, organism-based; parameters: dose 3 mg/kg, route oral; settings: in vivo, po
[17] = VD values expressed in (L/Kg) in rat; format: ADME, organism-based; settings: in vivo
In short: as §2

Rattus norvegicus [18] = assay: Plasma concentration of 3 mg/kg iv after 7 hr in rats; format: ADME, organism-based; parameters: dose 3 mg/kg, route intravenous; settings: in vivo
In short: as §2

Rattus norvegicus [19] = assay: Plasma concentration of 3 mg/kg iv after 6 hr in rats; format: ADME, organism-based; parameters: dose 3 mg/kg, route intravenous; settings: in vivo
In short: as §2

Rhesus monkey [20] = assay: Plasma concentration after 3 mg/kg intravenous dosing in Rhesus monkey at 8.0 hr; format: ADME, organism-based, Macaca mulatta; parameters: dose 3 mg/kg, route intravenous; settings: in vivo
In short: as §1

Rhesus monkey [21] = assay: Plasma concentration after 3 mg/kg intravenous dosing in Rhesus monkey at 6.0 hr; format: ADME, organism-based, Macaca mulatta; parameters: dose 3 mg/kg, route intravenous; settings: in vivo
In short: as §1

Rattus norvegicus [22] = assay: Plasma concentration after 3 mg/kg peroral dosing in rat at 3.0 hh in rats; format: ADME, organism-based; parameters: dose 3 mg/kg, route oral; settings: in vivo, po
Rattus norvegicus [23] = assay: Plasma concentration of 3 mg/kg iv after 8 hr in rats; format: ADME, organism-based; parameters: dose 3 mg/kg, route intravenous; settings: in vivo
In short: as §2

Rattus norvegicus [24] = assay: Plasma concentration of 3 mg/kg iv after 1 hr in rats; format: ADME, organism-based; parameters: dose 3 mg/kg, route intravenous; settings: in vivo
In short: as §2

Rattus norvegicus [25] = assay: Plasma concentration of 3 mg/kg iv after 3h in rats; format: ADME, organism-based; parameters: dose 3 mg/kg, route intravenous; settings: in vivo
In short: as §2

Rattus norvegicus [26] = assay: Plasma concentration of 3 mg/kg iv after 0.25 hr in rats; format: ADME, organism-based; parameters: dose 3 mg/kg, route intravenous; settings: in vivo
In short: as §2

Rhesus monkey [27] = assay: Plasma concentration after 3 mg/kg peroral dosing in Rhesus monkey at 0.5 hr; format: ADME, organism-based, Macaca mulatta; parameters: dose 3 mg/kg, route oral; settings: in vivo, po
In short: as §1

Substance-P receptor = Substance-P receptor (Homo sapiens, UniProt P25103); assay: Displacement of [125 I]-Tyr8 SP from the cloned human Tachykinin receptor 1 expressed in CHO cells; format: cell-based
Oryctolagus cuniculus = species on record: Oryctolagus cuniculus; assay: Displacement of [3H]diltiazem from rabbit skeletal muscle calcium channel; format: tissue-based; settings: Muscle tissue
Rhesus monkey [28] = assay: Plasma concentration after 3 mg/kg peroral dosing in Rhesus monkey at 2.0 hr; format: ADME, organism-based, Macaca mulatta; parameters: dose 3 mg/kg, route oral; settings: in vivo, po
In short: as §1

Rattus norvegicus [29] = assay: Plasma concentration after 3 mg/kg peroral dosing in rat at 5.0 hr in rats; format: ADME, organism-based; parameters: dose 3 mg/kg, route oral; settings: in vivo, po
[30] = Bioavailability expressed as F% in Rhesus monkey; format: ADME, organism-based, Macaca mulatta; settings: in vivo
[31] = Bioavailability in rat; format: ADME, organism-based; settings: in vivo
Rattus norvegicus [32] = assay: Plasma concentration after 3 mg/kg peroral dosing in rat at 0.5 hr in rats; format: ADME, organism-based; parameters: dose 3 mg/kg, route oral; settings: in vivo, po
Rattus norvegicus [33] = assay: Plasma concentration after 3 mg/kg peroral dosing in rat at 4.0h in rats; format: ADME, organism-based; parameters: dose 3 mg/kg, route oral; settings: in vivo, po, 4 h
Rattus norvegicus [34] = assay: Plasma concentration after 3 mg/kg peroral dosing in rat at 7.0 hr in rats; format: ADME, organism-based; parameters: dose 3 mg/kg, route oral; settings: in vivo, po
Rattus norvegicus [35] = assay: Plasma concentration after 3 mg/kg peroral dosing in rat at 0.083 hr in rats; format: ADME, organism-based; parameters: dose 3 mg/kg, route oral; settings: in vivo, po
Rattus norvegicus [36] = assay: Plasma concentration after 3 mg/kg peroral dosing in rat at 2.0 hr in rats; format: ADME, organism-based; parameters: dose 3 mg/kg, route oral; settings: in vivo, po
Rattus norvegicus [37] = assay: Plasma concentration after 3 mg/kg peroral dosing in rat at 1.0 hr in rats; format: ADME, organism-based; parameters: dose 3 mg/kg, route oral; settings: in vivo, po
Rattus norvegicus [38] = assay: Plasma concentration of 3 mg/kg iv after 2 hr in rats; format: ADME, organism-based; parameters: dose 3 mg/kg, route intravenous; settings: in vivo
In short: as §2

Rhesus monkey [39] = assay: Plasma concentration after 3 mg/kg peroral dosing in Rhesus monkey at 1.0 hr; format: ADME, organism-based, Macaca mulatta; parameters: dose 3 mg/kg, route oral; settings: in vivo, po
In short: as §1

Cavia porcellus = assay: Inhibition of SP induced dermal extravasation in the guinea pig after peroral administration; format: functional; settings: read-out: ID50 (the source's name)
In short: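 Guinea pigs were dosed orally, then challenged with intradermal SP 1 h later. Vascular leakage was measured as Evans blue extravasation into the skin. Dose-response was run with 5-12 animals per point, and ID50 is reported in mg/kg po.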

Rhesus monkey [40] = assay: Plasma concentration after 3 mg/kg intravenous dosing in Rhesus monkey at 4.0h; format: ADME, organism-based, Macaca mulatta; parameters: dose 3 mg/kg, route intravenous; settings: in vivo, 4 h
In short: as §1

Rhesus monkey [41] = assay: Plasma concentration after 3 mg/kg peroral dosing in Rhesus monkey at 6.0 hr; format: ADME, organism-based, Macaca mulatta; parameters: dose 3 mg/kg, route oral; settings: in vivo, po
In short: as §1

[42] = Plasma clearance after intravenous administration dosing (3 mg/kg) in rat
Rattus norvegicus [43] = assay: Plasma concentration after 3 mg/kg peroral dosing in rat at 0.25 hr in rats; format: ADME, organism-based; parameters: dose 3 mg/kg, route oral; settings: in vivo, po
Rattus norvegicus [44] = species on record: Rattus norvegicus; assay: Degradation of compound in incubations at 25 uM with normal rat liver microsomes after 15 min relative to initial concentration of 1 uM; format: functional
In short: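 Incubated at 25 µM with normal rat liver microsomes; P-450 at 1.45 nM/mg microsomal protein. Sampled at 15 min, 1 h, 4 h and 24 h. Remaining substrate reported relative to an initial level of 1.0, n = 1.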

Chain of Substance-P receptor (P25103 whole entry): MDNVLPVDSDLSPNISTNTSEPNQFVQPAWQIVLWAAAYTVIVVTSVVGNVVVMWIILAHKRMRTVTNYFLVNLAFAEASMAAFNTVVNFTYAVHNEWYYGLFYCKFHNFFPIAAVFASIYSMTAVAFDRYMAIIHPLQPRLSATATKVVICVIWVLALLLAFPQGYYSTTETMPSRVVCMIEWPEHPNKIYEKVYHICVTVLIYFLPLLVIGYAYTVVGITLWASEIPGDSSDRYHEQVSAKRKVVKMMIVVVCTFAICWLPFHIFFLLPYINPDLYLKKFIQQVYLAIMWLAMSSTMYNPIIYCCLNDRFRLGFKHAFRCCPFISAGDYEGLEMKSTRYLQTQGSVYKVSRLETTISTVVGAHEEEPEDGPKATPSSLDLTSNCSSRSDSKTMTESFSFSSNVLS

SMILES: O=c1[nH]nc(CN2CCC[C@H](OCc3cc(C(F)(F)F)cc(C(F)(F)F)c3)[C@@H]2c2ccccc2)[nH]1
- Concentration (Rattus norvegicus [1]): 599 ng/mL
- Concentration (Rhesus monkey [2]): 3080 ng/mL
- Concentration (Rhesus monkey [3]): 5020 ng/mL
- clearance [4]: 2.4 mL/min/kg
- ID90 (Mustela putorius furo): 1 mg/kg
- Concentration (Rattus norvegicus [5]): 21 ng/mL
- ED50 (Rattus norvegicus [6]): 0.028 mg/kg
- Concentration (Rhesus monkey [7]): 3660 ng/mL
- Concentration (Rhesus monkey [8]): 500 ng/mL
- Concentration (Rhesus monkey [9]): 520 ng/mL
- Concentration (Rattus norvegicus [10]): 30 ng/mL
- Concentration (Rattus norvegicus [11]): < 5 ng/mL
- Concentration (Rhesus monkey [12]): 20 ng/mL
- Concentration (Rattus norvegicus [13]): 291 ng/mL
- Vd [14]: 0.55 L/kg
- Concentration (Rhesus monkey [15]): 5240 ng/mL
- Concentration (Rattus norvegicus [16]): 12 ng/mL
- Vd [17]: 6.5 L/kg
- Concentration (Rattus norvegicus [18]): < 5 ng/mL
- Concentration (Rattus norvegicus [19]): 9 ng/mL
- Concentration (Rhesus monkey [20]): 720 ng/mL
- Concentration (Rhesus monkey [21]): 1220 ng/mL
- Concentration (Rattus norvegicus [22]): 65 ng/mL
- Concentration (Rattus norvegicus [23]): < 5 ng/mL
- Concentration (Rattus norvegicus [24]): 203 ng/mL
- Concentration (Rattus norvegicus [25]): 52 ng/mL
- Concentration (Rattus norvegicus [26]): 244 ng/mL
- Concentration (Rhesus monkey [27]): 50 ng/mL
- IC50 (Substance-P receptor): 0.05 nM
- Binding affinity (Oryctolagus cuniculus): 12.6 µM
- Concentration (Rhesus monkey [28]): 150 ng/mL
- Concentration (Rattus norvegicus [29]): 25 ng/mL
- bioavailability [30]: 23.7%
- bioavailability [31]: 46%
- Concentration (Rattus norvegicus [32]): 70 ng/mL
- Concentration (Rattus norvegicus [33]): 41 ng/mL
- Concentration (Rattus norvegicus [34]): < 5 ng/mL
- Concentration (Rattus norvegicus [35]): 11 ng/mL
- Concentration (Rattus norvegicus [36]): 94 ng/mL
- Concentration (Rattus norvegicus [37]): 45 ng/mL
- Concentration (Rattus norvegicus [38]): 135 ng/mL
- Concentration (Rhesus monkey [39]): 80 ng/mL
- ED50 (Cavia porcellus): 0.037 mg/kg
- Concentration (Rhesus monkey [40]): 1980 ng/mL
- Concentration (Rhesus monkey [41]): 580 ng/mL
- clearance [42]: 73 mL/min/kg
- Concentration (Rattus norvegicus [43]): 29 ng/mL

SMILES: FC(F)(F)c1cc(CO[C@H]2CCCN(Cc3cocn3)[C@H]2c2ccccc2)cc(C(F)(F)F)c1
- Relative oncentration (Rattus norvegicus [44]): 0.05 µM
- IC50 (Substance-P receptor): 1 nM
- Binding affinity (Oryctolagus cuniculus): 23 µM

From ChEMBL document CHEMBL1129245, “N-heteroaryl-2-phenyl-3-(benzyloxy)piperidines: a novel class of potent orally active human NK1 antagonists” (J Med Chem, 1996)
